The values below come from ChEMBL document CHEMBL1137037, “Pyrrolo[2,1-c][1,4]benzodiazepine-anthraquinone conjugates. Synthesis, DNA binding and cytotoxicity” (Bioorg Med Chem Lett, 2004).

As a reminder, the IC50 is the midpoint of a concentration-inhibition curve. Read a low IC50 as inhibition by little substance. What is called ΔTm is the change in melting temperature against a reference sample. The Inhibition is the drop in the measured response relative to a control, in per cent. The low end stands for a response near the control, the high end for a response far below the control.

One assay relates to L1210. In words: In vitro cytotoxicity against mouse leukemia L1210 cell lines. In kind it is functional, cell-based.
Assay [1] deals with Calf thymus DNA. As to the kind of experiment: Thermal denaturation of calf thymus DNA at 37 degree C. The conditions noted are these: Bos taurus. In kind it is nucleic-acid assay. The method in brief: (§1)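 Calf thymus DNA at 100 μM with ligand at 20 μM (1:5 [PBD]/[DNA] molar ratio), in 10 mM sodium phosphate plus 1 mM EDTA, pH 7.00 ± 0.01. Samples were incubated at 37 °C for 0 h or 18 h before thermal melting. The value is the induced ΔTm against DNA alone, whose Tm is the mean of 10 separate determinations.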

Assay [2] has as its system HT-29. In words: Percent growth inhibition against human colon HT-29 cell lines at the concentration of 10E-5. The class given is functional.
Assay [3] deals with Calf thymus DNA. In words: Thermal denaturation of calf thymus DNA at 0 h at 37 degree C. The class given is nucleic-acid assay. The conditions noted are these: Bos taurus. The method in brief:
as §1

Assay [4] concerns HT-29. As to the kind of experiment: Percent growth Inhibition against human colon HT-29 cell lines at the concentration of 10E-6. In kind it is functional.
Assay [5] concerns HOP-62. In words: Percent growth inhibition against human lung HOP-62 cell lines at the concentration of 10E-6. In kind it is functional.
The test system of assay [6] is HT-29. In words: Percent growth inhibition against human colon HT-29 cell lines at the concentration of 10E-4. The class given is functional.
Assay [7] relates to A549. As to the kind of experiment: Percent growth inhibition against human lung A-549 cell lines at the concentration of 10E-4. In kind it is functional.
Assay [8] concerns HOP-62. In words: Percent growth inhibition against human lung HOP-62 cell lines at the concentration of 10E-5. In kind it is functional.
In assay [9] the test system is HCT-15. In words: Percent growth inhibition against human colon HCT-15 cell lines at the concentration of 10E-6. The class given is functional.
For assay [10], the system named is HCT-15. As to the kind of experiment: Percent growth inhibition against human colon HCT-15 cell lines at the concentration of 10E-5. The class given is functional.
The subject of assay [11] is A549. In words: Percent growth inhibition against human lung A-549 cell lines at the concentration of 10E-6. In kind it is functional.
For assay [12], the system named is SiHa. In words: Percent growth inhibition against human cervix SiHa cell lines at the concentration of 10E-6. In kind it is functional.
Assay [13] has as its system A549. As to the kind of experiment: Percent growth inhibition against human lung A-549 cell lines at the concentration of 10E-5. In kind it is functional.
For assay [14], the system named is Calf thymus DNA. As to the kind of experiment: Thermal denaturation of calf thymus DNA at 18 hr at 37 degree C. The class given is nucleic-acid assay. Particulars: Bos taurus. The method in brief:
as §1

Assay [15] concerns SiHa. In words: Percent growth inhibition against human cervix SiHa cell lines at the concentration of 10E-4. The class given is functional.
For assay [16], the system named is SiHa. In words: Percent growth inhibition against human cervix SiHa cell lines at the concentration of 10E-5. The class given is functional.

Turning to `O=C1c2c(O)ccc(O)c2C(=O)c2c(NCCNCCO)ccc(NCCNCCO)c21` [MITOXANTRONE], inhibition in the assay with L1210 was half-maximal at 100 nM (IC50). Besides, the ΔTm in the assay on Calf thymus DNA [1] came out at 15.9 °C.

As to `COc1cc2c(cc1OCCCC(=O)Nc1cccc3c1C(=O)c1ccccc1C3=O)N=C[C@@H]1CCCN1C2=O`, the Inhibition in the assay on HT-29 [2] was determined as 86%; with HT-29 [4] it was 68%; with HOP-62 [5], 74%; with HT-29 [6], 93%; with A549 [7] it was 93%; in the assay with HOP-62 [8], 90%. Also, the Inhibition with HCT-15 [9] was found to be 59%; in the assay with HCT-15 [10], 66%; in the assay with A549 [11] it was 47%; in the assay on SiHa [12], 41%; in the assay with A549 [13], 27%; with SiHa [15] it was 57%. Further, the Inhibition with SiHa [16] is given as 52%. Besides, the ΔTm with Calf thymus DNA [3] was found to be 8.9 °C; in the assay on Calf thymus DNA [14], 9.1 °C.

For `COc1cc2c(cc1O)N=C[C@@H]1CCCN1C2=O`, the ΔTm with Calf thymus DNA [3] was 0.3 °C.

For `COc1cc2c(cc1OCCCCC(=O)Nc1cccc3c1C(=O)c1ccccc1C3=O)N=C[C@@H]1CCCN1C2=O`, the Inhibition with HT-29 [2] is given as 87%; in the assay with HT-29 [4], 73%; with HOP-62 [5] it was 73%; with HT-29 [6], 93%; in the assay on A549 [7], 93%; in the assay on HOP-62 [8] it was 97%. The Inhibition with HCT-15 [9] was determined as 61%; in the assay on HCT-15 [10], 82%; with A549 [11], 56%; in the assay with SiHa [12], 40%; in the assay on A549 [13] it was 10%; with SiHa [15] it was 73%. This molecule returned an Inhibition with SiHa [16] of 49%. Further, the ΔTm stood at 5.1 °C in the assay with Calf thymus DNA [3] and 5.2 °C in the assay on Calf thymus DNA [14].
